ChEMBL document CHEMBL1122917, “Vinblastin-23-oyl amino acid derivatives: chemistry, physicochemical data, toxicity, and antitumor activities against P388 and L1210 leukemias” (J Med Chem, 1985)

How the values were obtained:
Type in all cases: functional
Mus musculus [1] = assay: Number of survivors on 30th day at dose 25 mg/kg/day in 10 mice implanted with P388 leukemia cell line
Mus musculus [2] = assay: Percent increase in life span at dose 12.5 mg/kg/day in 10 mice implanted with P388 leukemia cell line
Procedure, shortened: (§1)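 Female DBA2 mice inoculated iv on day 0 with 10^4 P388 cells; single iv treatment on day 1 with drug as sulfate salt in physiological saline. Survival followed; %ILS from all deaths and survivors as (T/C × 100) − 100, maximal MST 30 days; survivors counted on days 30 and 60. Most experiments confirmed three times.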

Mus musculus [3] = assay: Percent increase in life span at dose 10 mg/kg/day in 10 mice implanted with P388 leukemia cell line; procedure, shortened: as §1
Mus musculus [4] = assay: Percent increase in life span at dose 25 mg/kg/day in 10 mice implanted with P388 leukemia cell line
Mus musculus [5] = assay: Percent increase in life span of DBA2 mice after inoculation with L1210 leukemia intravenously at a dose of 12.5 mg/kg per day; details: route intravenous
Procedure, shortened: (§2)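 Female DBA2 mice inoculated iv on day 0 with 10^4 L1210 cells; drugs given iv as sulfate salts in physiological saline, mostly once on day 1. %ILS from all deaths and survivors as (T/C × 100) − 100; survivors scored on days 30 and 60.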

Mus musculus [6] = assay: Number of survivors of DBA2 mice on 30th day after inoculation with L1210 leukemia cell line intravenously at a dose of 12.5 mg/kg/day; 0/10; details: route intravenous
Mus musculus [7] = assay: Percent increase in life span at dose 15 mg/kg/day in 10 mice implanted with P388 leukemia cell line; procedure, shortened: as §1
Mus musculus [8] = assay: Number of survivors on 60th day at dose 12.5 mg/kg/day in 10 mice implanted with P388 leukemia cell line
Mus musculus [9] = assay: Number of survivors on 30th day at dose 12.5 mg/kg/day in 10 mice implanted with P388 leukemia cell line
Mus musculus [10] = assay: Percent increase in life span at dose 5 mg/kg/day in 10 mice implanted with P388 leukemia cell line; procedure, shortened: as §1
Mus musculus [11] = assay: Number of survivors on 30th day at dose 5 mg/kg/day in 10 mice implanted with P388 leukemia cell line
Mus musculus [12] = assay: Number of survivors on 60th day at dose 25 mg/kg/day in 10 mice implanted with P388 leukemia cell line
Mus musculus [13] = assay: Number of survivors of DBA2 mice on 60th day after inoculation with L1210 leukemia cell line intravenously at a dose of 12.5 mg/kg/day; 0/10; details: route intravenous
Mus musculus [14] = assay: Number of survivors on 60th day at dose 10 mg/kg/day in 10 mice implanted with P388 leukemia cell line
Mus musculus [15] = assay: Number of survivors on 60th day at dose 15 mg/kg/day in 10 mice implanted with P388 leukemia cell line
Mus musculus [16] = assay: Number of survivors on 30th day at dose 10 mg/kg/day in 10 mice implanted with P388 leukemia cell line
Mus musculus [17] = assay: Number of survivors on 30th day at dose 15 mg/kg/day in 10 mice implanted with P388 leukemia cell line
Mus musculus [18] = assay: Number of survivors on 60th day at dose 5 mg/kg/day in 10 mice implanted with P388 leukemia cell line
Mus musculus [19] = assay: Number of survivors on 60th day at dose 7.5 mg/kg/day in 10 mice implanted with P388 leukemia cell line; 0/10
Mus musculus [20] = assay: Number of survivors on 60th day at dose 5 mg/kg/day in 10 mice implanted with P388 leukemia cell line; 0/10
Mus musculus [21] = assay: Number of survivors on 30th day at dose 10 mg/kg/day in 10 mice implanted with P388 leukemia cell line; 0/10
Mus musculus [22] = assay: Number of survivors on 60th day at dose 10 mg/kg/day in 10 mice implanted with P388 leukemia cell line; 0/10
Mus musculus [23] = assay: Percent increase in life span at dose 7.5 mg/kg/day in 10 mice implanted with P388 leukemia cell line
Mus musculus [24] = assay: Number of survivors on 30th day at dose 7.5 mg/kg/day in 10 mice implanted with P388 leukemia cell line; 0/10
Mus musculus [25] = assay: Number of survivors on 30th day at dose 5 mg/kg/day in 10 mice implanted with P388 leukemia cell line; 0/10
Mus musculus [26] = assay: Number of survivors of DBA2 mice on 60th day after inoculation with L1210 leukemia cell line intravenously at a dose of 50 mg/kg/day; 0/10; details: route intravenous
Mus musculus [27] = assay: Percent increase in life span at dose 40 mg/kg/day in 10 mice implanted with P388 leukemia cell line; procedure, shortened: as §1
Mus musculus [28] = assay: Number of survivors on 30th day at dose 80 mg/kg/day in 10 mice implanted with P388 leukemia cell line; 7/10
Mus musculus [29] = assay: Number of survivors on 30th day at dose 55 mg/kg/day in 10 mice implanted with P388 leukemia cell line; 7/10
Mus musculus [30] = assay: Percent increase in life span at dose 55 mg/kg/day in 10 mice implanted with P388 leukemia cell line; procedure, shortened: as §1
Mus musculus [31] = assay: Percent increase in life span at dose 70 mg/kg/day in 10 mice implanted with P388 leukemia cell line; procedure, shortened: as §1
Mus musculus [32] = assay: Number of survivors on 30th day at dose 50 mg/kg/day in 10 mice implanted with P388 leukemia cell line; 2/10
Mus musculus [33] = assay: Percent increase in life span at dose 60 mg/kg/day in 10 mice implanted with P388 leukemia cell line; procedure, shortened: as §1
Mus musculus [34] = assay: Number of survivors on 60th day at dose mg/kg/day in 10 mice implanted with P388 leukemia cell line; 2/10
Mus musculus [35] = assay: Percent increase in life span of DBA2 mice after inoculation with L1210 leukemia intravenously at a dose of 50 mg/kg per day; details: route intravenous; procedure, shortened: as §2
Mus musculus [36] = assay: Number of survivors on 30th day at dose 40 mg/kg/day in 10 mice implanted with P388 leukemia cell line; 1/10
Mus musculus [37] = assay: Number of survivors on 60th day at dose mg/kg/day in 10 mice implanted with P388 leukemia cell line; 4/10
Mus musculus [38] = assay: Number of survivors on 30th day at dose 70 mg/kg/day in 10 mice implanted with P388 leukemia cell line; 5/10
Mus musculus [39] = assay: Percent increase in life span at dose 80 mg/kg/day in 10 mice implanted with P388 leukemia cell line; procedure, shortened: as §1
Mus musculus [40] = assay: Number of survivors on 30th day at dose 60 mg/kg/day in 10 mice implanted with P388 leukemia cell line; 5/10
Mus musculus [41] = assay: Number of survivors on 60th day at dose mg/kg/day in 10 mice implanted with P388 leukemia cell line; 7/10
Mus musculus [42] = assay: Number of survivors of DBA2 mice on 30th day after inoculation with L1210 leukemia cell line intravenously at a dose of 50 mg/kg/day; 0/10; details: route intravenous
Mus musculus [43] = assay: Percent increase in life span at dose 50 mg/kg/day in 10 mice implanted with P388 leukemia cell line; procedure, shortened: as §1
Mus musculus [44] = assay: Number of survivors on 60th day at dose mg/kg/day in 10 mice implanted with P388 leukemia cell line; 5/10
Mus musculus [45] = assay: Number of survivors on 60th day at dose mg/kg/day in 10 mice implanted with P388 leukemia cell line; 1/10

SMILES: CCOC(=O)[C@H](C)NC(=O)[C@@]1(O)[C@H](O)[C@]2(CC)C=CCN3CC[C@@]4(c5cc([C@@]6(C(=O)OC)C[C@H]7C[N@](CCc8c6[nH]c6ccccc86)C[C@](O)(CC)C7)c(OC)cc5N(C)[C@@]14C)[C@@H]32
- Survivors (Mus musculus [1]): 2
- ILS at 12.5 mg/kg/day (Mus musculus [2]): 46%
- ILS at 10 mg/kg/day (Mus musculus [3]): 36.8%
- ILS at 25 mg/kg/day (Mus musculus [4]): 63.8%
- ILS at 12.5 mg/kg/day (Mus musculus [5]): 50%
- Survivors (Mus musculus [6]): 0
- ILS at 15 mg/kg/day (Mus musculus [7]): 39%
- Survivors (Mus musculus [8]): 1
- Survivors (Mus musculus [9]): 1
- ILS at 5 mg/kg/day (Mus musculus [10]): 27.6%
- Survivors (Mus musculus [11]): 0
- Survivors (Mus musculus [12]): 1
- Survivors (Mus musculus [13]): 0
- Survivors (Mus musculus [14]): 2
- Survivors (Mus musculus [15]): 0
- Survivors (Mus musculus [16]): 2
- Survivors (Mus musculus [17]): 0
- Survivors (Mus musculus [18]): 0

SMILES: CCOC(=O)[C@H](CO)NC(=O)[C@@]1(O)[C@H](O)[C@]2(CC)C=CCN3CC[C@@]4(c5cc([C@@]6(C(=O)OC)C[C@H]7C[N@](CCc8c6[nH]c6ccccc86)C[C@](O)(CC)C7)c(OC)cc5N(C)[C@@]14C)[C@@H]32
- Survivors (Mus musculus [19]): 0
- ILS at 10 mg/kg/day (Mus musculus [3]): 32%
- Survivors (Mus musculus [20]): 0
- Survivors (Mus musculus [21]): 0
- Survivors (Mus musculus [22]): 0
- ILS at 7.5 mg/kg/day (Mus musculus [23]): 26%
- ILS at 5 mg/kg/day (Mus musculus [10]): 16%
- Survivors (Mus musculus [24]): 0
- Survivors (Mus musculus [25]): 0

SMILES: CCCCOC(=O)[C@H](Cc1c[nH]c2ccccc12)NC(=O)[C@@]1(O)[C@H](O)[C@]2(CC)C=CCN3CC[C@@]4(c5cc([C@@]6(C(=O)OC)C[C@H]7C[N@](CCc8c6[nH]c6ccccc86)C[C@](O)(CC)C7)c(OC)cc5N(C)[C@@]14C)[C@@H]32
- Survivors (Mus musculus [26]): 0
- ILS at 40 mg/kg/day (Mus musculus [27]): 63%
- Survivors (Mus musculus [28]): 7
- Survivors (Mus musculus [29]): 7
- ILS at 55 mg/kg/day (Mus musculus [30]): > 163%
- ILS at 70 mg/kg/day (Mus musculus [31]): 52%
- Survivors (Mus musculus [32]): 2
- ILS at 60 mg/kg/day (Mus musculus [33]): 140%
- Survivors (Mus musculus [34]): 2
- ILS at 50 mg/kg/day (Mus musculus [35]): 44%
- Survivors (Mus musculus [36]): 1
- Survivors (Mus musculus [37]): 4
- Survivors (Mus musculus [38]): 5
- ILS at 80 mg/kg/day (Mus musculus [39]): > 216%
- Survivors (Mus musculus [40]): 5
- Survivors (Mus musculus [41]): 7
- Survivors (Mus musculus [42]): 0
- ILS at 50 mg/kg/day (Mus musculus [43]): 31.6%
- Survivors (Mus musculus [44]): 5
- Survivors (Mus musculus [45]): 1
